Experimental data: the EternaBench riboswitch data

How the values were obtained:
MS2 coat protein [1] = test: apparent Kd, MS2 coat protein; higher = weaker binding; RNA-MaP array
Summary of the method: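 Fluorescently labeled MS2 coat protein, from 1.5 nM to 3 μM, was incubated at room temperature with designed RNAs transcribed on an Illumina sequencing chip from sequenced DNA templates. Times ran from 0.8–1.5 h at the lowest concentrations to 10–20 min at the highest, in Tris-HCl pH 7.5 buffer with KCl, MgCl2, BSA, DTT, tRNA and Tween20, with or without input ligand. Each apparent Kd is the median of per-cluster binding-curve fits, and designs with fewer than 10 measured clusters were excluded.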

MS2 coat protein [2] = test: apparent Kd, MS2 coat protein; higher = weaker binding; RNA-MaP array; FMN 200 µM where present
Summary of the method: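 The apparent Kd is reported as the median of filtered per-cluster binding-curve fits. To get these curves, designs transcribed by stalled E. coli RNA polymerase on Illumina sequencing-chip clusters were titrated with SNAP-549-labelled MS2 coat protein from 0.7 or 1.5 nM, doubling to 3 µM. Titrations were run without and then with constant ligand in 100 mM Tris-HCl pH 7.5, 80 mM KCl, 4 mM MgCl2, BSA, DTT, yeast tRNA and Tween-20, and green signal was normalised to red-channel RNA signal and control-cluster median Fmax.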

[3] = designed as: OFF switch for flavin mononucleotide, no ligand
[4] = ligand present: flavin mononucleotide, designed as: OFF switch for flavin mononucleotide
[5] = designed as: ON switch for flavin mononucleotide, no ligand
[6] = ligand present: flavin mononucleotide, designed as: ON switch for flavin mononucleotide
[7] = designed as: ON switch for theophylline, no ligand
[8] = ligand present: theophylline, designed as: ON switch for theophylline

Row | Sequence | apparent Kd (MS2 coat protein [1]; [3]) [nM] | apparent Kd (MS2 coat protein [1]; [4]) [nM] | apparent Kd (MS2 coat protein [1]; [5]) [nM] | apparent Kd (MS2 coat protein [1]; [6]) [nM] | further results
1 | UGUAUGUUAGGAUAUAGUGUGACACUGUAAUUGCUCGGCACCUAGAAGGAACAUGAGGAUCACCCAUGUGGUGG | 337 | 244 |  |  | 
2 | CUGAGCCUGUGUGUACAUGAGGAUCACCCAUGUUCGAUAGGGUAGGAUAUCGCAGUUUCUUGAGCCGAGAAGGACCCUAAUGGA | 16.5 | 30.1 |  |  | 
3 | GUCAACGAAGGAUAUACAGGGAUACCCGUCGAGUACGGAGCACAUGAGGAUCACCCAUGUAGAAGGUCGGUGUG | 52 | 142 |  |  | 
4 | CGAAGUAGUAGAGGAUAUGCUAGAGAUGGUUCUGCAGAAGGCUACCCUCUUGAUUAUAUUACAUGAGGAUCACCCAUGUUGGUU | 10.7 | 10.2 |  |  | 
5 | CCUGAGGUUAUAGGAUAUAGGCUAGAGAGGUACGAUUCUUUAUGAACAUGAGGAUCACCCAUGUCCUAGAAGGAUACUUAGUAG |  |  | 58.1 | 112 | 
6 | CACGAACAUGAGGAUCACCCAUGUCAGGAUAUCGUGCUAAUCCCAUAAUCGGCGCGCACGAGAAGGGACCAGGG | 12.7 | 19.6 |  |  | 
7 | GGCCCACAUGAGGAUCACCCAUGUGUGGAUACCAGCCUCAUUUAGGGCCCUUGGCAGCCAGAUAGUAACAAGUCCGAAACACAGA |  |  |  |  | apparent Kd (MS2 coat protein [1]; [7]): 93.3 nM; apparent Kd (MS2 coat protein [1]; [8]): 94.1 nM
8 | UGUACAACAUGAGGAUCACCCAUGUGGCACCUCUGUCGAUUCGAGGAUAUCAGGUAAAGUGGCUGUGAGAAGGCGAAAGUUCCG | 65 | 50.3 |  |  | 
9 | UAUUUGGCGCUAGGAUAUAAAGGAACUAUUUAAUUAGAAGGAGCACGGGAACCUGAGGUACAUGAGGAUCACCCAUGUCUGAUA |  |  | 17.6 | 19.1 | 
10 | GGACUAUCAGGAUAUACAUGAGGAUCACCCAUGUACUUUAGGUAAUGGGACUACACCGGUAGAAGGGAUUAAAG | 116 | 84.8 |  |  | 
11 | ACACAUGAGGAUCACCCAUGUCGACGUUAGGCUCGUCGCGGCAGAAGGUGUGGCAUGGACACCCACAAGGAUAUGCAUGGGACU |  |  | 174 | 119 | 
12 | GACCCUACGGAGAAGGCACCUACAUGAGGAUCACCCAUGUUUGAUCGUUUGCCGGACGGCUUACGUGAGGAUAUCCAGGUACAG |  |  | 14.8 | 7.2 | 
13 | GGCAAGUGAUAGAAGGGAUACAUGAGGAUCACCCAUGUAAGGGCGAAGCCUACCCUCCUUAAAGAUCAGGAUAUAUUGCAGACG | 20.3 | 19.6 |  |  | 
14 | CCGUUUCGGACAAGCAACACAUGAGGAUCACCCAUGUCAAUCUAGGAUAUCAUAAGGAUAUAACGUGAGAAGGAGAGCGACAGG | 33.2 | 24.4 |  |  | 
15 | UAAACAUGAGGAUCACCCAUGUAUUGGAGUAACCGCAAGAGGAGAAGGACCGGAGUGAGAUUAUGGUAGGAUAUCCCAACUACA |  |  | 17.6 | 12.1 | 
16 | GCAUACGGAUAGAAGGAACUCUACGAUACGACAUGAGGAUCACCCAUGUAAUAUCAGUUAAACGGUUAGGAUAUAUGGGUAGUC |  |  | 81.6 | 41.9 | 
17 | CCUUCGUCGAAUGUGUAACAUGAGGAUCACCCAUGUAGUCUGGAGGAUAUCUAACACAGCUGAAAAGAGAAGGCCAGGUCUGCA | 26 | 48.6 |  |  | 
18 | CCUCGAUUUUGAUACCGAUAUGUCUUUGAUACCAGCGCCAUAGUACGCCCUUGGCAGCAAGAAACAUGAGGAUCACCCAUGUUAA |  |  |  |  | apparent Kd (MS2 coat protein [1]; designed as: OFF switch for theophylline, no ligand): 16.7 nM; apparent Kd (MS2 coat protein [1]; ligand present: theophylline, designed as: OFF switch for theophylline): 49.8 nM
19 | AACAUGAGGAUCACCCAUGUUCUGCAAUAAAGUGUAUCAUAUAAGGAUAUCAGACUAAUACGAACUGAGAAGGUAUUCCUACAC |  |  | 5.3 | 4.39 | 
20 | AUGUAACGUGAGAAGGUGUUGAAAUAAGUUCCAUAAAUCUUACAUGAGGAUCACCCAUGUUUAUACAAGGAUAUCAUUAAUUAU |  |  | 16.8 | 12.9 | 
21 | GUUAUAAUUACCAAGGAUAUCACAAGGCUUACAUGAGGAUCACCCAUGUUAAUACUCACAGACCGUGAGAAGGUGGCAAGAUCGAU |  |  | 21.4 | 16 | 
22 | GGGUAACCAGUUAGGAUAUUGAAUAGUUUGAUGUUCAAGAAGGAACAUGAGGAUCACCCAUGUAUGGGACUAGA | 139 | 174 |  |  | 
23 | UUAGAGAGAGGAUAUACAGAGUAUCAACUCGGCGGACAAGAACAUGAGGAUCACCCAUGUAGAAGGCUCUCAGA | 18.6 | 67.1 |  |  | 

Row | Sequence | apparent Kd (MS2 coat protein [1]; [3]) [nM] | apparent Kd (MS2 coat protein [1]; [4]) [nM] | apparent Kd (MS2 coat protein [1]; [5]) [nM] | apparent Kd (MS2 coat protein [1]; [6]) [nM] | further results
24 | GAAGAAAAGUGAGGAUAUGGCAACCAGAUGACGCAAACAAUAAAACAUGAGGAUCACCCAUGUACCCAGAAGGCACCAAACAAA |  |  | 15.2 | 9.48 | 
25 | GCAUUAUUAUUAGAUACCAGUGUCGCAGGCGACAUGAGGAUCACCCAUGUAAAGUUACUCCACCCUUGGCAGCUAGUUCGACUAC |  |  |  |  | apparent Kd (MS2 coat protein [1]; [7]): 103 nM; apparent Kd (MS2 coat protein [1]; [8]): 26.3 nM
26 | CCAUAAGACGAGAAGGGCUGCCAACUAGGUAGAGCAGGAUAUCGUCUUACUCGUCAUGGCAAAACAUGAGGAUCACCCAUGUAU | 8.16 | 7.82 |  |  | 
27 | UGUCCGUGAUCGGCCGCCACUCAACAAACCUGUGGAAACUGACAUGAGGAUCACCCAUGUUCUUGGAGGACCGGGAUUGCUUCGA |  |  |  |  | apparent Kd (MS2 coat protein [1]; designed as: ON switch for tryptophan, no ligand): 14.6 nM; apparent Kd (MS2 coat protein [1]; ligand present: tryptophan, designed as: ON switch for tryptophan): 17.3 nM
28 | ACGAAGUGAGGAUAUACAUGAGGAUCACCCAUGUGCCCAGGGUGUGAUUGUAAAGAACGUAGAAGGCACAAUAG | 594 | 132 |  |  | 
29 | AGAGUGAGAGGAUAUUUUGGCGUAGACAUGAGGAUCACCCAUGUGUCGUGGGCACUGCUGAAAGAAGGCUCAGCUC | 29.3 | 25.3 |  |  | 
30 | AGCUCGGCAGGAUAUACAUGAGGAUCACCCAUGUUUGCAGGCGCGCCGGUAGACUUUUGUAGAAGGGCCGUAUA | 44.8 | 113 |  |  | 
31 | CCCGUGCUGCGAGGAUAUGUGUAGGAUGUUUCCACAGAAGGCGCUGGAGACAUGAGGAUCACCCAUGUGAACCCACGUACGACA |  |  | 24.9 | 19.9 | 
32 | CGCCUACAUGAGGAUCACCCAUGUGAUGUUACGGUAGGAUAUAGAGCUGAGCCACUCUGCCUAGAAGGACCUAUAC |  |  | 68.8 | 37.3 | 
33 | UAACGUACAAAAGGAUAUGCCAAUAGAAAGAUCUUACAAUAAACACAUGAGGAUCACCCAUGUAAGCAGAAGGUUUGGAAACAA | 12.4 | 10.2 |  |  | 
34 | UCCAAAUUCCAGAAGGCGUUUAAGCGAGGGUAGGGCGUGCAACAUGAGGAUCACCCAUGUAAUCACGAGGAUAUGGGAGGCACC | 7.65 | 8.34 |  |  | 
35 | GUCGCGUAGCAAGGAUAUGCAAAGAGGAAAACUGCAGAAGGUGCCAUUAAAGGACAUGAGGAUCACCCAUGUGCAUUAUCCACA |  |  | 53.4 | 30.9 | 
36 | AAUACAUGAGGAUCACCCAUGUUGACAUCAUGAGCCAACCUUAGAAGGACUUUAAUGACGCUCGAGUAGGAUAUAAGGCAAGUU |  |  | 13.7 | 12 | 
37 | AAGAGCAGAGGAUAUACAUAGGCAUCAGUUGAAGCAGCUGAACAUGAGGAUCACCCAUGUAGAAGGCUGACAAA | 5.43 | 7.29 |  |  | 
38 | GAAUAGGAUCAGAAGGAGCUCCAACGGUGACAUGAGGAUCACCCAUGUACUAAACUACAGAAAAGCUAGGAUAUGAAUAAUAGG |  |  | 27.7 | 25.4 | 
39 | UUUGCAACAUGAGGAUCACCCAUGUAGGAUAUCGCUAUUGUAAUCAUGAAACAUGAUUACAAUAGCGAGAAGGACAUAUGUCCC |  |  |  |  | apparent Kd (MS2 coat protein [2]; [3]): 7.56 nM; apparent Kd (MS2 coat protein [2]; [4]): 8.59 nM
40 | ACUGAAGUCACAGGAUAUCAUAUGCCGGCACAUUGAGAAGGGUGACUGGGCUACAUGAGGAUCACCCAUGUGCCGUCGUAACAA |  |  |  |  | apparent Kd (MS2 coat protein [2]; [5]): 29.8 nM; apparent Kd (MS2 coat protein [2]; [6]): 36.9 nM
41 | GCCGAACAUGAGGAUCACCCAUGUCCGGGUAGUCAAGGAUAUGGGUAGGCAAUGCCGUGGCCAGAAGGUGGCUAUC |  |  |  |  | apparent Kd (MS2 coat protein [2]; [5]): 97.6 nM; apparent Kd (MS2 coat protein [2]; [6]): 30.9 nM
42 | GCGAUUGCGUAGAAGGUACUAUAUAAUACACUGUAAGGAUAUACAUACAUGAGGAUCACCCAUGUAAAUGGAAUUUGCAAUCGC |  |  |  |  | apparent Kd (MS2 coat protein [2]; [5]): 6.93 nM; apparent Kd (MS2 coat protein [2]; [6]): 6.41 nM
43 | GGCGGUCGGGAGGAUAUUCGGGCUGUUUGGCUUGGAGAAGGCUCGACAUGAGGAUCACCCAUGUUGGUGUUUCC |  |  |  |  | apparent Kd (MS2 coat protein [2]; [3]): 561 nM; apparent Kd (MS2 coat protein [2]; [4]): 103 nM
44 | GCGCGCGUUGUGAGGAUAUUGUGUGUGAAAGCGCGCGAGAAGGCACAUGAGGAUCACCCAUGUAAGGUGUGUGU |  |  |  |  | apparent Kd (MS2 coat protein [2]; [3]): 455 nM; apparent Kd (MS2 coat protein [2]; [4]): 392 nM
45 | AGCGCGGUCCACUUGGACGCCUACGAGGAUAUCCCGUCACAUGAGGAUCACCCAUGUAGGCGCAUGGAGAAGGCGUAGAAAUCA |  |  |  |  | apparent Kd (MS2 coat protein [2]; [5]): 152 nM; apparent Kd (MS2 coat protein [2]; [6]): 13.7 nM
